Data set [1] in a line: Solubility of compound. It counts as physicochemical.
Data set [2] in a line: Inhibition of GDH (unknown origin) using NADP+ and glutamate as substrate preincubated for 0.5 hrs followed by substrate addition and measured after 1 hr by EZMTT reagent-based UV-Vis absorbance assay. Details: species or system Homo sapiens.
The subject of data set [3] is A549. The experiment in a line: Antiproliferative activity against human A549 cells after 5 days by EZMTT reagent-based assay. The settings on record: A549, 120 h. It counts as functional, cell-based.
Data set [4] relates to A549. Nature of the data set: Antiproliferative activity against human A549 cells after 5 days by EZMTT reagent-based assay relative to control. In kind it is functional.
The test system of data set [5] is H22. Nature of the data set: Antiproliferative activity against mouse H22 cells after 5 days by EZMTT reagent-based assay. In kind it is functional, cell-based. As to conditions: H22, 120 h.
Data set [6] has as its system H22. Nature of the data set: Antiproliferative activity against mouse H22 cells after 5 days by EZMTT reagent-based assay relative to control. In kind it is functional.
Data set [7] concerns CAKI-1. The experiment in a line: Antiproliferative activity against human Caki1 cells after 5 days by EZMTT reagent-based assay. It counts as functional, cell-based. The settings on record: CAKI-1, 120 h.
In data set [8] the test system is CAKI-1. Nature of the data set: Antiproliferative activity against human Caki1 cells after 5 days by EZMTT reagent-based assay relative to control. It counts as functional.
The subject of data set [9] is HCT-116. The experiment in a line: Antiproliferative activity against human HCT116 cells after 5 days by EZMTT reagent-based assay. The settings on record: HCT-116, 120 h. In kind it is functional, cell-based.
In data set [10] the test system is HCT-116. The experiment in a line: Antiproliferative activity against human HCT116 cells after 5 days by EZMTT reagent-based assay relative to control. In kind it is functional.
In data set [11] the test system is A549. Nature of the data set: Induction of ROS generation in human A549 cells at 10 uM after 12 hrs by DCFH-DA staining-based fluorescence microscopic analysis. In kind it is functional, cell-based. The essentials: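 A549 cells were seeded at 10000 per well and exposed to compound at 0, 3 or 10 µM for 12 h. ROSUP at 100 µg/ml served as the positive control, alongside untreated cells. ROS was then assessed.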

Data set [12] has as its system HCT-116. Nature of the data set: Antitumor activity against human HCT116 cells xenografted in nude mouse assessed reduction in tumor weight at 10 mg/kg, […] relative to control. Details: scale not given: the % may be the effect or the level left. In kind it is functional.
The test system of data set [13] is HCT-116. Nature of the data set: Antitumor activity against human HCT116 cells xenografted in nude mouse assessed induction of tumor necrosis at 10 mg/kg, […] by hematoxylin and eosin staining-based assay. In kind it is functional, organism-based. (In xenograft studies the graft and the host belong to different species.)
For data set [14], the system named is H22. The experiment in a line: Antitumor activity against mouse H22 cells transplanted in ICR mouse assessed as increase in mouse survival at 10 mg/kg, sc administered once daily for 10 consecutive days relative to control. It counts as functional, organism-based.
The nature of data set [15]: Drug level in tumor of mouse H22 cells transplanted ICR mouse at 10 mg/kg, sc administered once daily for 10 consecutive days by HPLC analysis. It counts as ADME, organism-based, Neoplasm. The settings on record: in vivo. The essentials: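 Compound accumulation was measured in end-point tumours from H22-bearing ICR mice after once-daily subcutaneous 10 mg/kg dosing, 10 injections. Tumour content was analysed by HPLC.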

A short description of data set [16]: Metabolic stability in ICR mouse blood after 2 hrs by HPLC analysis. In kind it is ADME, tissue-based. The essentials: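 Compound was incubated in blood for 2 h and its remaining concentration was quantified by HPLC.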
Data set [17] is described as follows: Metabolic stability in mouse liver microsomes at 50 uM after 4 hrs in presence of NADPH by HPLC analysis. The settings on record: read-out: Stability. It counts as ADME, Microsome. The essentials:
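Compound was incubated with mouse liver microsomes for 4 h, with coumarin as the control. The remaining level was quantified by HPLC using UV absorbance at 254 nm.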

Data set [18] is described as follows: Retention time of compound in mouse liver microsomes at 50 uM by LC-MS/MS analysis. It counts as ADME, Microsome. For orientation: Liver microsomes are vesicles of endoplasmic reticulum, rich in cytochrome P450 enzymes.
Data set [19] concerns H22. The experiment in a line: Antitumor activity against mouse H22 cells transplanted in ICR mouse assessed as reduction in tumor size at 10 mg/kg, sc administered once daily for 10 consecutive days relative to control. It counts as functional, organism-based. The essentials:
(§1)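 H22 liver cancer model in young SPF ICR mice, n=10 per group. Compound given subcutaneously once daily at 10 mg/kg, 10 injections; the control group received N.S. End-point tumour size and weight, body weight and survival were recorded. Treated groups were compared with control by unpaired t test.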

Data set [20] has as its target T1, Glutaminase kidney isoform, mitochondrial (Homo sapiens, UniProt O94925).
T1 sequence (O94925 whole entry): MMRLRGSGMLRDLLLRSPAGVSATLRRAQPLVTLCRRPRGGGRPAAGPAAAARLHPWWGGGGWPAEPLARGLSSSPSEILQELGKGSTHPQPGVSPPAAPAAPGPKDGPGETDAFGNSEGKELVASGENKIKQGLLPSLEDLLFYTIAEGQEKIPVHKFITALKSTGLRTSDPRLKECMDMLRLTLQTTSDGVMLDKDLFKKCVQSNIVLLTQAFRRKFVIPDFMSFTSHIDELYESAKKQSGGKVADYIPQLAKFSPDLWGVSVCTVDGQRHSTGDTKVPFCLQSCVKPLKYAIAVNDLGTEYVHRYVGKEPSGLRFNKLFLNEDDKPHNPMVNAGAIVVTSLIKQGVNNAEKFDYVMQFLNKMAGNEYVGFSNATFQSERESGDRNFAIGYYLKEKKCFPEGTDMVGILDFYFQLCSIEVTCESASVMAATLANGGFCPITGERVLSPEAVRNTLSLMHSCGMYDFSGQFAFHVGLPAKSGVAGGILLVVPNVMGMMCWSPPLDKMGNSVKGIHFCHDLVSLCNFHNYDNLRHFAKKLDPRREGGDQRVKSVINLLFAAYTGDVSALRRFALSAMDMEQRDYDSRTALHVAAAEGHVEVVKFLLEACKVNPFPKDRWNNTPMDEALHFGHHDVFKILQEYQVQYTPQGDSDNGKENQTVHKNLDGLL
The experiment in a line: Inhibition of human KGA preincubated for 15 to 30 mins followed by substrate addition and measured after 3 to 4 hrs by GDH-EZMTT reagent-based GDH coupled assay.

The subject of data set [21] is H22. Nature of the data set: Antitumor activity against mouse H22 cells transplanted in ICR mouse assessed as reduction in tumor weight at 10 mg/kg, sc administered once daily for 10 consecutive days relative to control. Details: scale not given: the % may be the effect or the level left. In kind it is functional. In outline: as §1
The test system of data set [22] is H22. Nature of the data set: Antitumor activity against mouse H22 cells transplanted in ICR mouse assessed as induction of fibrous hyperplasia at tumor region at 10 mg/kg, sc administered once daily for 10 consecutive days by hematoxylin and eosin staining-based assay. In kind it is functional, organism-based.
Data set [23] deals with H22. Nature of the data set: Antitumor activity against mouse H22 cells transplanted in ICR mouse assessed as induction of inflammatory cell infiltration at tumor region at 10 mg/kg, sc administered once daily for 10 consecutive days by hematoxylin and eosin staining-based assay. It counts as functional, organism-based.
Data set [24] relates to H22. The experiment in a line: Antitumor activity against mouse H22 cells transplanted in ICR mouse assessed as induction of foam-like histiocytic reaction at tumor region at 10 mg/kg, sc administered once daily for 10 consecutive days by hematoxylin and eosin staining-based assay. In kind it is functional, organism-based.
For data set [25], the system named is H22. The experiment in a line: Antitumor activity against mouse H22 cells transplanted in ICR mouse assessed as induction of scattered deformed nuclei at tumor region at 10 mg/kg, sc administered once daily for 10 consecutive days by hematoxylin and eosin staining-based assay. In kind it is functional, organism-based.
For data set [26], the system named is H22. Nature of the data set: Antitumor activity against mouse H22 cells transplanted in ICR mouse assessed as induction of tumor deterioration at 10 mg/kg, sc administered once daily for 10 consecutive days by hematoxylin and eosin staining-based assay. In kind it is functional, organism-based.
For data set [27], the system named is HCT-116. Nature of the data set: Antitumor activity against human HCT116 cells xenografted in nude mouse assessed reduction in tumor size at 10 mg/kg, sc administered for 14 consecutive days. It counts as functional, organism-based. In outline:
(§2)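 HCT116 xenografts in young SPF nude mice, n=6 per group. Compound given at 10 mg/kg subcutaneously, […]; the control group received N.S. End-point tumour weight, tumour growth and body weight were recorded. End-point tumours were H&E stained to assess tissue damage. Weights were compared by unpaired t test.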

Data set [28] concerns HCT-116. The experiment in a line: Antitumor activity against human HCT116 cells xenografted in nude mouse assessed reduction in tumor weight at 10 mg/kg, sc administered for 14 consecutive days. It counts as functional, organism-based. The essentials:
as §2

A short description of data set [29]: Drug metabolism mouse liver microsomes assessed as metabolite formation due to loss of terminal pyridine and oxygen at 50 uM by LC-MS/MS analysis. In kind it is ADME, Microsome.

The source of these data is ChEMBL document CHEMBL4368901 (J Med Chem, 2019).

Activity calls are given as the source filed them. No cut-off for these calls is given here. Where only a bound is given, the exact number is not on record here.

Take `O=C(Cc1ccccc1)Nc1nnc(CCCCc2nnc(NC(=O)Cc3ccccc3)s2)s1`: in [1], the solubility entry is listed as “Insoluble”. Moreover, the IC50 in [2] and in [3] was > 13000 nM in each case. Also, the Imax in data set [4] is recorded as 0%.
In the case of `O=C(Cc1cccc(OC(F)(F)F)c1)Nc1ccc(CCCCc2nnc(NC(=O)Cc3ccccn3)[se]2)nn1`, the IC50 in data set [2] was > 13000 nM; in [3] it was 17 nM; in data set [5], 6780 nM; in [7], 19 nM; in data set [9], 9 nM. For the same compound, the Imax in [4] was found to be 82%; in data set [6] it was 75%; in data set [8], 89%; in data set [10] it was 90%. Also, the outcome in [11], in [13], in data set [14] and in [19] was Active. The compound further gave an Activity in data set [12] of 40%. For the same compound, in data set [15], the Drug uptake result is reported as “Active”. The Stability result in data set [16] is listed as “Stable”. In [17], the remaining at 4 h, 50 µM turned out to be 50%. In data set [18], this compound registered a Retention_time of 8.2 min.
As to `COc1ccc2c(c1)c(CC(=O)Nc1nnc(CCCCc3ccc(NC(=O)Cc4cccc(OC(F)(F)F)c4)nn3)[se]1)cn2C`, the IC50 is > 13000 nM in data set [2]; 10 nM in data set [20]; 10 nM in data set [3]; 4050 nM in [5]; 20 nM in data set [7]; 20 nM in data set [9]. Moreover, the Imax was determined as 90% in data set [4], 70% in data set [6], 90% in data set [8] and 92% in [10]. Also, in data set [21], the Activity turned out to be 40%. Moreover, the Drug uptake entry in data set [15] is on record as “Active”. Further, the Stability entry in [16] is “Stable”. The remaining at 4 h, 50 µM in data set [17] was 30%. The Retention_time in [18] is recorded as 10.7 min. Besides, the outcome in [22], in [23], in data set [24], in data set [25] and in data set [26] was Active.
Turning to `O=C(Cc1cccc(OC(F)(F)F)c1)Nc1ccc(CCCCc2nnc(NC(=O)Cc3ccccn3)s2)nn1`, the IC50 in [2] was > 13000 nM; in [5], > 10000 nM; in data set [9], 28 nM. Moreover, the Imax in data set [4] is listed as 82%; in data set [6], 44%; in data set [8], 88%; in data set [10], 90%. The outcome in data set [11], in data set [27], in data set [28], in data set [13], in data set [21] and in data set [19] was Active. The Stability result in data set [16] is reported as “Stable”. Further, in [17], the remaining at 4 h, 50 µM came out at 46%. In addition, in data set [18], the Retention_time is recorded as 7.97 min. In addition, the Drug metabolism result in data set [29] was “Metabolite_Detected”.

In general, IC50 refers to the concentration that gives 50% inhibition.
